MT1-MMP act inh: blockers of MT1-MMP proenzyme processing, primary screen, HT1080 RFP-PRO-GFP cells, GFP/RFP fluorescence | Matrix metalloproteinase-14 (Homo sapiens), P50281 | GFP/RFP ratio fluorescence, overnight; percent of plate control window, DMSO zero | GFP/RFP ratio change, % at 20 µM | AID 651647, 2012 | 360,000 tested, 0.061% active;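 active = GFP/RFP ratio change of at least 30% with cell ATP level not reduced by more than half and red fluorescence within 50% of control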
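Assay system: HT1080 cells carrying an RFP-PRO-GFP reporter | Dosing: Single dose of 20 µM compound, 1% DMSO final | Incubation: Cells overnight before dosing, compound overnight, 37 °C, 5% CO2 | Evaluation: GFP/RFP fluorescence ratio | Control set: DMSO and RFP-L50D-GFP cell wells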
SKN-1 block: suppressors of acrylamide-induced Pgst-4::GFP reporter in worms, primary screen, SKN-1 inhibitor project, whole organism, uHTS, GFP/RFP fluorescence ratio, strain VP596; inhibition, % at 21.8 µM; AID 624304, 2012; C. elegans VP596 Pgst-4::GFP/RFP ratio, 24 h; 360,000 tested, 0.49% active;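 active = interference check ratio from 0.5 to 1.5 plus GFP to RFP signal ratio inhibition reaching or exceeding a fixed threshold, cut at about 30% in these data, passing the limit was not always enough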
ADAM17 inh: ADAM17 inhibitors, primary screen, biochemical, QFRET; recombinant ADAM17, EDANS/DABCYL FRET peptide cleavage; 370,000 tested, 0.83% active; Disintegrin and metalloproteinase domain-containing protein 17 (Homo sapiens), P78536; inhibition, % at 6.95 µM;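 active = inhibition above the mean of compounds lying between control limits plus 3 SD, set per campaign, cut at about 8.5% in these data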;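 also: 0% = DMSO-only wells as the low control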
NR3A LBD binder: binders of NR3A ligand-binding domain, primary screen, biophysical, differential scanning fluorimetry, uHTS; 340,000 tested, 2.5% active; NR3A LBD differential scanning fluorimetry, Tm shift; 0% = protein alone, 100% = glycine-bound protein; Glutamate receptor ionotropic, NMDA 3A (GRIN3A) ligand-binding domain; Tm shift relative to glycine control, % at 25 µM;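 active = melting temperature shift of at least 10% of the positive control shift, at one fixed dose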
MPTP inh: mitochondrial permeability transition pore inhibitors, primary screen, biochemical, isolated mouse mitochondria, absorbance. Ca2+ swelling absorbance, 30 min. AID 602449, 2012. 360,000 tested, 1.4% active. inhibition, % at 10 µM;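 active = inhibition of 50% or more, scaled per plate between neutral and stimulator controls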;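 also: 0% = DMSO wells given calcium and 100% = 1 mM EGTA wells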
ADAM10 inh: human ADAM10 inhibitors, primary screen, biochemical, QFRET, HTS; Disintegrin and metalloproteinase domain-containing protein 10 (Homo sapiens), O14672; recombinant ADAM10, EDANS/DABCYL FRET peptide cleavage, 3 h; inhibition, % at 7 µM; 370,000 tested, 0.62% active; AID 720582, 2013;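 active = inhibition above a per-campaign cutoff equal to the mean of compounds falling between control-based bounds plus 3 SD, cut at about 20% in these data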;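 also: 0% = DMSO wells while the 100% control is not disclosed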
Target sequence (O14672 214-748 limits assumed): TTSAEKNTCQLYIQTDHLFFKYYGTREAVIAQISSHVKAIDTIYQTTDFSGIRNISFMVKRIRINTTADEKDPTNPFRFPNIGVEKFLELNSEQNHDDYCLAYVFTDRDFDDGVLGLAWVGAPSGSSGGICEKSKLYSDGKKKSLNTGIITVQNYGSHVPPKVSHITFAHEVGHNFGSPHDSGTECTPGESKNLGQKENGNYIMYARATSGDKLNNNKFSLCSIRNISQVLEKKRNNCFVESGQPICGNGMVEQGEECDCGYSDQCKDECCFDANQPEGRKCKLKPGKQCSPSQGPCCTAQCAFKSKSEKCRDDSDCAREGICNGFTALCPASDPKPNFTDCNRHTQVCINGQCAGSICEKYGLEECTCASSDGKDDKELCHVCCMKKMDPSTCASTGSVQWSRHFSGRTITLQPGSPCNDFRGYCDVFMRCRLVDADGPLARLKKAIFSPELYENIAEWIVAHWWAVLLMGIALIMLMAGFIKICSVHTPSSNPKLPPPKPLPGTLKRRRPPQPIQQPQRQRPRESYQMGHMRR
ADAM10 counter: ADAM10 inhibitors, counter-screen for ADAM17 exosite inhibitor project, biochemical, FRET, human ADAM10. shares compounds with ADAM17 inh. recombinant ADAM10, EDANS/DABCYL FRET peptide cleavage, 3 h. inhibition, % at 6.95 µM. 2,900 tested, 47% active. AID 743256, 2014;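 active = mean inhibition over the triplicate runs exceeds the activity threshold set in the earlier primary screen, cut at about 20% in these data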;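 also: 0% = DMSO wells and 100% = marimastat wells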
ADAM17 confirm: ADAM17 inhibitors, hit retest, confirmation, biochemical, QFRET peptide cleavage; shares compounds with ADAM17 inh; 2,900 tested, 65% active; recombinant ADAM17, EDANS/DABCYL QFRET peptide cleavage; inhibition, % at 6.95 µM;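 active = mean inhibition across replicates above the hit cutoff set in the primary screen, cut at about 8.5% in these data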;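 also: 0% = DMSO wells and 100% = marimastat wells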
* marks the source's active call; other numbers are inactive results; i = inactive; x = no result shown. Sampled rows, rich in hits. Any-hit rate of the full collection: about 4.7%.

SMILES	MT1-MMP act inh	SKN-1 block	ADAM17 inh	NR3A LBD binder	MPTP inh	ADAM10 inh	ADAM10 counter	ADAM17 confirm
COC(=O)[C@@H]1[C@H](O[Si](C)(C)C(C)(C)C)[C@H]2O[C@H]2C[C@H]1S(=O)(=O)c1ccccc1	x	x	-1.6	x	x	-1.5	x	x
CC1(c2ccccc2)CC(=O)N(c2ccc(NC(=O)c3ccccn3)cc2Cl)C1=O (configuration not stated)	x	x	-0.6	x	x	-1.9	x	x
CCNc1nc(OCCNC(C)=O)nc(N(C)C)n1	9.8	-11.3	-1.5	1.4	-0.5	2.3	x	x
CCCCc1nc2cc(C(=O)NCc3ccccn3)ccc2o1	4.5	-3.7	1.5	-0.1	0.2	5.7	x	x
O=[N+]([O-])c1ccc(Cl)c(C2Nc3cccc4cccc(c34)N2)c1	0.4	17.4	10.6*	1.4	3.9	32.5*	16.8	10.2*
C[C@H]1CN([C@@H](C)CO)C(=O)c2cc(NC(=O)C3CCCCC3)ccc2O[C@H]1CN(C)Cc1ccc(-c2ccccc2)cc1	1.9	10.3	11.3*	1.9	-1.3	15.7	31.5*	18.2*
CCOC(=O)Cn1c(C(=O)OCC)cc2sccc21	-2.4	-0.8	9.2*	-0.5	-0.3	1.3	3.3	7.2
COc1ccc(F)cc1-c1cc(C(=O)NCc2cc(C(F)(F)F)cc(C(F)(F)F)c2)[nH]n1	-2.2	10.6	12.2*	x	2.6	6.0	-1.1	2.8
Cc1cc(C)c(C)c(S(=O)(=O)N2CCN(c3ccccn3)CC2)c1C	-4.5	-3.9	-2.9	-0.2	-1.8	-3.1	x	x
C=CCNC(=S)NNC(=O)CSc1nc2ccccc2s1	3.3	1.0	11.1*	2.2	1.8	4.8	-0.1	4.8
CCOC(=O)[C@@H]1[C@H]2COc3ccc(Br)cc3[C@H]2N2C(=O)N(c3ccc(Br)cc3)C(=O)[C@]12C	-2.6	0.1	9.2*	-1.2	2.2	11.6	31.1*	21.1*
CCOCc1cc(CN2CCC(n3nccc3NC(=O)C3CC3)CC2)ccc1OC	-1.9	-17.3	-2.6	1.5	0.6	-2.9	x	x
Cc1ccc(C2CC(c3ccc(NS(C)(=O)=O)cc3)=NN2C(=O)c2ccco2)cc1 (configuration not stated)	1.3	10.4	-8.0	-12.1	-1.4	-22.4	x	x
CN(C)S(=O)(=O)c1cccc(NC(=O)c2ccc(COc3ccccc3)cc2)c1	-6.0	5.0	9.6*	-2.8	4.9	18.5	24.5*	14.4*
CC(Sc1nc2cc(Cl)ccc2s1)C(=O)Nc1cccc(S(=O)(=O)N2CCOCC2)c1 (configuration not stated)	4.7	2.7	9.5*	-5.3	-11.0	15.1	23.6*	15.1*
COC(=O)/C(C#N)=C1/C=Cc2ccccc2N1C	-2.9	7.4	0.6	-1.2	-0.4	0.2	x	x
COc1ccc(CCC(=O)Nc2cc(Cl)ccc2OC)cc1	-1.0	11.3	-1.9	-1.3	2.8	-0.9	x	x
COc1ccc(CCN(Cc2cccs2)S(=O)(=O)c2ccc(F)cc2)cc1OC	x	x	15.2*	x	x	19.1	9.8	7.0
COc1ccc(S(=O)(=O)N(C)Cc2cccs2)cc1Br	-4.1	1.5	3.7	3.9	-0.6	12.7	x	x
O=C(CCN1C(=O)C2CC=C(Cl)CC2C1=O)NCc1ccccc1 (configuration not stated)	4.1	12.8	1.3	0.6	5.9	0.0	x	x
O=C(CCCC(=O)Nc1cccc(Br)c1)N/N=C/c1cc([N+](=O)[O-])ccc1O	-5.5	-9.3	5.8	6.7	-0.3	11.3	x	x
Cc1cc(F)ccc1-c1cc(C(=O)NCc2ccc(C(F)(F)F)cc2)[nH]n1	15.6	4.2	11.0*	x	29.1	14.5	24.3*	13.5*
Cn1cc([N+](=O)[O-])c(C(=O)NNC(=O)c2ccc([N+](=O)[O-])cc2)n1	0.8	4.8	8.8*	1.8	-0.9	5.1	7.7	8.6
COc1ccc(-c2oc3cccnc3c2C#CC2(O)CCCCC2)cc1	3.3	-12.3	i	-11.5	1.5	i	x	x
CCOC(=O)c1nc(C)sc1-c1ccnn1S(=O)(=O)c1ccc(C)cc1	1.7	18.7	-1.2	-2.5	3.5	6.3	x	x
SMILES	MT1-MMP act inh	SKN-1 block	ADAM17 inh	NR3A LBD binder	MPTP inh	ADAM10 inh	ADAM10 counter	ADAM17 confirm
COc1cccc2cc(/C(=N/O)c3ccc(Br)cc3)oc12	-5.3	-15.2	11.9*	-2.1	0.7	13.4	16.1	10.6*
COc1cc2cc(Br)cc(Br)c2nc1C	-7.7	23.2	10.5*	-0.1	-1.3	13.5	21.1*	12.9*
COc1ccc(-c2cc(-c3n[nH]c(=S)n3-c3cccc4ccccc34)[nH]n2)cc1	-5.5	1.3	8.7*	-18.0	-0.6	18.5	18.3	8.1
COc1cc(NC(=O)c2ccc(S(=O)(=O)N(C)c3ccccc3OC)cc2)cc(OC)c1	3.3	3.1	9.4*	-3.4	0.5	19.2	24.7*	13.2*
CC(=O)N(C)c1ccc(N=Nc2ccc3ncccc3c2)cc1	4.4	21.4	9.6*	-1.6	-1.3	17.1	1.2	4.8
COC(=O)[C@@H]1C[C@@]2(O)[C@H](O)[C@H](O)[C@H](O)C[C@H]2N1Cc1ccc(C(F)(F)F)cc1	-1.5	-2.4	10.4*	1.3	-0.4	1.3	7.0	5.6
CC(C)(C)c1ccc(OCCC(=O)OCC(=O)N2c3ccccc3NC(=O)C2(C)C)cc1	3.0	15.6	11.0*	-6.4	1.6	5.5	39.0*	15.8*
NS(=O)(=O)c1ccc(N/N=C2/CCCCC2C2CCCCC2)c([N+](=O)[O-])c1 (configuration not stated)	-9.7	12.9	11.7*	0.3	18.2	18.2	17.4	8.7*
Cc1ccc(S(=O)(=O)N2CCCCC2)cc1NC(=O)CNc1ccc(C(F)(F)F)cc1	-2.2	22.1	9.4*	3.9	2.0	17.5	16.5	11.5*
